Source: PubChem BioAssay (several laboratories)
Hits are enriched below; roughly 3.5% of the tested compounds scored in any of these assays.
b-catenin transl = modulators of beta-catenin nuclear translocation, primary screen, imaging, HeLa cells, immunofluorescence, high-content; nuclear translocation activity, % at 5 µM; actives 0.3% (n = 190,000); AID 1665, 2009;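 active means nuclear translocation activity above 50% at 5 µM, with a well cell count of 50 or more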;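 further: per-cell ratio of nuclear to cytoplasmic median beta-catenin stain intensity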
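Test system: human HeLa cell line; Doses: 5 µM primary, 0.02–20 µM confirmation; Incubation: 24 h compound exposure, 37°C; Detection: beta-catenin immunofluorescence imaging with DAPI; Read-out: beta-catenin nuclear/cytoplasmic ratio, % activation.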
HMGR II inh = inhibitors of E. faecalis class II HMGR, primary screen, biochemical, Enterococcus faecalis. HMG-CoA reductase (Enterococcus faecalis, mvaE). purified E. faecalis HMGR, NADPH absorbance 340 nm kinetic. inhibition, % at 10 µM. actives 0.41% (n = 190,000). AID 1066, 2008;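 active means inhibition above a set limit, the median over all tested compounds plus 3 SD, cut at about 9.5% in these data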;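 further: enzyme runs in reverse so mevalonate oxidation gives rising NADPH absorbance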
MT stabilize HCS = microtubule stabilizers in HeLa cells, primary screen, imaging, high-content imaging. HeLa tubulin immunostaining HCS, 24 h; share of cells brighter than vehicle mean+2SD. % tubulin-high responders, % at 10 µM. actives 0.83% (n = 200,000). AID 2205, 2009;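 active means plate Z-score above 3 for both tubulin-high and condensed-nucleus cell shares, with cell loss under 80%, at 10 µM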;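 further: anti alpha tubulin signal scored within the nucleus-defined area of each cell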
RAM network inh = inhibitors of the yeast RAM network, primary screen, dse1pr::URA3 reporter, 5-FOA selection; AID 868, 2007; inhibition, % at 50 µM; actives 1.8% (n = 190,000); S. cerevisiae dse1pr::URA3 reporter, 5-FOA growth OD615, 2 d; analog-sensitive cbk1-as2 kinase mutant strain;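 active means inhibition above a set limit, 3 SD over mean compound inhibition, cut at about 8.4% in these data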;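 further: inhibition rescues growth on 5-FOA so higher OD means more RAM inhibition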
Yeast growth inh = growth inhibitors of yeast BB579 in restrictive medium, primary screen, yeast lifespan-shortening project, S. cerevisiae; OD615, 48 h; inhibition, % at 10 µM; actives 0.51% (n = 140,000);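 active means inhibition above a set limit, 3 SD over the mean compound inhibition, cut at about 44% in these data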
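controls = amphotericin B 10 µg/mL, positive | assay system = DeaD yeast strain BB579 | schedule = 48 h compound exposure at 30 °C after 4 h preincubation | detection = OD615 turbidity measurement | medium = restrictive CSMM-D medium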
Yeast life ext = compounds extending yeast replicative lifespan, primary screen, S. cerevisiae, OD615 | S. cerevisiae growth with nicotinamide; deaD strain in restrictive glucose medium | inhibition of the nicotinamide effect, % at 10 µM | actives 0.68% (n = 130,000) | AID 775, 2007;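 active means inhibition above a set limit, placed 3 SD over the median of all compounds, cut at about 26% in these data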
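Material: Modified budding yeast, DeaD strain | Medium: Restrictive glucose medium | Probe or stimulus: 1.5 mM nicotinamide | Dosing: Single dose 10 µM compound, 0.25% DMSO | Times: 48 h at 30 °C | Technique: OD615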
RAM 5-FOA = 5-FOA growth of efflux-deficient control yeast, dose response, counter-screen for RAM network inhibitor project, S. cerevisiae, OD615; shares compounds with RAM network inh; S. cerevisiae efflux-deficient reporter strain, 5-FOA growth OD615, 2 days; max inhibition, %; 1,200 tested, under 10 active; AID 1305, 2008; call rule not given here
Numbers stand for hits; n = inactive; x = no result shown.

SMILES	b-catenin transl	HMGR II inh	MT stabilize HCS	RAM network inh	Yeast growth inh	Yeast life ext	RAM 5-FOA
COc1cccc(-c2cc(C(F)(F)F)nc(N3CCN(c4ccccc4)CC3)n2)c1	n	n	n	16	n	n	n
O=[N+]([O-])c1ccc(COc2cccc(CNc3ccc(Br)cc3)c2)cc1	n	n	n	14	n	n	n
Cc1ccc(C(=O)Nc2ncc(Cc3ccc(F)cc3)s2)o1	n	n	n	n	n	n	x
CC(C)c1ccccc1NC(=O)COC(=O)CCN1C(=O)/C(=C\C=C\c2ccccc2)SC1=S	n	n	n	n	n	n	x
CC(=O)CCc1oc2ccc(C)cc2c1-c1ccccc1	n	x	x	x	x	x	x
CCCNC(=O)Cc1c(C)oc2ccccc12	n	x	x	x	x	x	x
CCSC1=N/C(=C/c2ccsc2)C(=O)N1c1ccccc1	n	n	n	11.9	n	n	n
O=C(CSCc1nc2c(nnn2Cc2ccc(F)cc2)c(=O)[nH]1)Nc1cccc(C(F)(F)F)c1	n	n	n	16	x	x	n
COc1ccccc1OC(=O)CCN1c2ccccc2Sc2ccccc21	n	n	n	14.2	n	n	n
O=C(CN1CCC(C(=O)c2cccc(Cl)c2)CC1)Nc1ccc(C(=O)O)cc1	n	n	x	n	x	x	x
NC(=O)Cn1cnc2nc3n(c2c1=O)CCC3	n	n	n	n	x	x	x
CCOC(=O)c1c(C)[nH]c(C)c1C(=O)COC(=O)/C=C/c1cccc(C(F)(F)F)c1	x	n	n	23	n	n	n
CN(C(=O)COC(=O)c1ccccc1C(=O)N1CCN(c2ccccc2)CC1)c1ccccc1	n	n	n	n	x	x	x
COc1ccc(-c2nc3ccccc3c(=O)n2CCOc2ccccc2C)cc1	n	n	n	21.0	n	n	n
O=C(COC(=O)C1(c2ccccc2F)CCCC1)Nc1ncc(C(F)(F)F)cc1Cl	x	n	n	12	n	n	n
Cc1ccc(N=C2NC(=O)/C(=C/c3cccn3C)S2)cc1C	n	x	x	x	x	x	x
Clc1ccc(-c2ccccc2)nn1	n	x	x	x	x	x	x
COc1ccc(/C=N/NC(=O)C2COc3ccccc3O2)cc1OC (stereo not drawn)	n	n	n	n	x	x	x
N#Cc1c(N)nc2c(c1-c1ccc(F)cc1)c(=O)nc1sccn12	n	n	n	n	x	x	x
O=C(CSc1nc(-c2ccco2)cc(C(F)(F)F)n1)NCCc1ccccc1	x	n	n	14	n	n	n
COC(=O)CSc1nc(N2CCCCC2)c2c(c1C#N)CCCC2	x	n	n	14	n	n	n
COc1ccc(N=C2S/C(=C\c3ccc(C)s3)C(=O)N2CC(C)C)cc1	x	n	n	14.7	n	n	n
COc1ccccc1N(CC(O)COc1c(C)cc(C)cc1C)S(=O)(=O)c1ccccc1 (stereo not drawn)	n	n	n	12	n	n	n
COc1ccccc1N(CC(O)COc1ccc(C)cc1)S(=O)(=O)c1ccccc1 (stereo not drawn)	n	n	n	12	n	n	n
O=C(O)CCCN=CC1=C(O)CNC1=O	n	n	n	n	x	x	x
Clc1nssc1=Nc1ccccc1	n	n	n	n	x	x	x
CCC/C(O)=C1\C(=O)CC(C)(C)CC1=Nc1ccccc1O	n	n	n	n	x	x	x
Cc1onc(-c2c(Cl)cccc2Cl)c1C(=O)Nc1ccc(N2CCOCC2)cc1	n	x	x	x	x	x	x
